For data set [1], the target named is T1, Bombesin receptor subtype-3 (Homo sapiens, UniProt P32247).
T1 sequence (P32247 whole entry): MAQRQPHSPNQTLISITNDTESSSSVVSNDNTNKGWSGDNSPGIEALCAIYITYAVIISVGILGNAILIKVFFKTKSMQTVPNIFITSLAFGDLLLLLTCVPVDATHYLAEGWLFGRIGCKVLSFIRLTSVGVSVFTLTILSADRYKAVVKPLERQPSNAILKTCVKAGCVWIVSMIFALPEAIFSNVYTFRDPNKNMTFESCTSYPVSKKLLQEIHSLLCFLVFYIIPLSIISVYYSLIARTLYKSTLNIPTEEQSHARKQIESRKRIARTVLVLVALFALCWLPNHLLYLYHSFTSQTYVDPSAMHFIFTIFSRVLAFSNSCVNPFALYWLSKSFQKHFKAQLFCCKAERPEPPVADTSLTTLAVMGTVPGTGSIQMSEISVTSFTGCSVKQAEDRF

The target of data set [2] is T1, Bombesin receptor subtype-3. As to the kind of experiment: Agonist activity at human BRS3 expressed in HEK293AEQ cells using 10 uM dy-peptide by bioluminescence assay.
Data set [3] has as its target Neuromedin-B receptor (Homo sapiens) (UniProt P28336).
Data set [4] concerns the target Gastrin-releasing peptide receptor (Homo sapiens) (UniProt P30550).
Data set [5] can be described thus: Mean residence time in Sprague-Dawley rat at 1 mg/kg, iv or 4 mg/kg, po. Type of data set: ADME, organism-based. The conditions noted are these: in vivo. In short, it runs like this: (§1)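 Male Sprague–Dawley rats. Blood collected at various time points into lithium heparin tubes and centrifuged; plasma stored at -70 °C until analysis. Plasma extracted by protein precipitation and quantified by LC/MS/MS.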

A short description of data set [6]: Half life in Sprague-Dawley rat at 1 mg/kg, iv or 4 mg/kg, po. Type of data set: ADME, organism-based. The conditions noted are these: in vivo. The essentials: as §1
Data set [7] can be described thus: Volume of distribution at steady state in Sprague-Dawley rat at 1 mg/kg, iv or 4 mg/kg, po. Type of data set: ADME, organism-based. Particulars: in vivo, read-out: Vdss. In short, it runs like this:
as §1

Data set [8] in a line: Plasma clearance in Sprague-Dawley rat at 1 mg/kg, iv or 4 mg/kg, po. Type of data set: ADME, organism-based. In short, it runs like this: as §1
The nature of data set [9]: Cmax in Sprague-Dawley rat at 1 mg/kg, iv or 4 mg/kg, po by LC/MS/MS. Type of data set: ADME, organism-based. The conditions noted are these: in vivo. In short, it runs like this: as §1
A short description of data set [10]: Bioavailability in Sprague-Dawley rat at 1 mg/kg, iv or 4 mg/kg, po. Type of data set: ADME, organism-based. Particulars: in vivo. The essentials: as §1

These results are taken from ChEMBL document CHEMBL1759937, “Pyridinesulfonylureas and pyridinesulfonamides as selective bombesin receptor subtype-3 (BRS-3) agonists” (Bioorg Med Chem Lett, 2011).

A value given as a limit tells only on which side of the number the result lay.

Chain of Gastrin-releasing peptide receptor (Homo sapiens) (P30550 whole entry, looked up): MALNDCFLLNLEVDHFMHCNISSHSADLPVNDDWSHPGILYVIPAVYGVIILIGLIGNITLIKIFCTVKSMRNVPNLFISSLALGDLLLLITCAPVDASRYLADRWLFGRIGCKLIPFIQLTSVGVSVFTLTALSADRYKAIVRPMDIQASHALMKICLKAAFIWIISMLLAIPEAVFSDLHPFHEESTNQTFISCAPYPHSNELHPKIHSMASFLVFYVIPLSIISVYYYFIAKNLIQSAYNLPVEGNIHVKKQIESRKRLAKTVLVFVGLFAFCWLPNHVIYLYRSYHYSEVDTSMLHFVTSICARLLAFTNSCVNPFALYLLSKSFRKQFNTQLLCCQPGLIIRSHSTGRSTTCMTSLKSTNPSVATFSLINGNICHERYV
Chain of Neuromedin-B receptor (Homo sapiens) (P28336 whole entry, looked up): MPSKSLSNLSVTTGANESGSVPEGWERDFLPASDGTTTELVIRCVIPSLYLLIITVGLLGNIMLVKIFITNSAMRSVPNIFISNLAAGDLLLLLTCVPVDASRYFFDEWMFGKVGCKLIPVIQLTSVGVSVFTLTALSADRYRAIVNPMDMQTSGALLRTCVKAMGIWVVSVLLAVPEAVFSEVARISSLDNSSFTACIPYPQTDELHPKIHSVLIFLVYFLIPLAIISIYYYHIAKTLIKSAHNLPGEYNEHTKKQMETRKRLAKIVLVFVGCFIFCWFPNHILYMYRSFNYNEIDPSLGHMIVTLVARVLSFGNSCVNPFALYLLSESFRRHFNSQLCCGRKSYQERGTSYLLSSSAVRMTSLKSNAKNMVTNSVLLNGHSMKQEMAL

With `CC(C)NC(=O)NS(=O)(=O)c1cnccc1NC1CC2CCC1C2` (stereo unspecified), half-maximal inhibition in data set [1] (IC50) required 600 nM. Besides, a half-maximal response in [2] (EC50) required 220 nM.

On to `CC(C)(C)NC(=O)NS(=O)(=O)c1cnccc1NC1CC2CCC1C2` (stereo unspecified), for which the EC50 in [3] and in data set [4] was above 10000 nM each time.

Take `CC(C)(C)NC(=O)NS(=O)(=O)c1cnccc1NC1CC2CCC1C2` (racemic): the MRT in data set [5] is 39.6 min. In addition, the half-life in data set [6] is 288 min. Also, the Vd in [7] stood at 0.57 L/kg. For the same molecule, the clearance in data set [8] was 14 mL/min/kg. This molecule had a Cmax in data set [9] of 7 µM. The molecule also returned a bioavailability in [10] of 100%.

For `CCC(C)(C)NC(=O)NS(=O)(=O)c1cnccc1NC1CC2CCC1C2` (racemic), in data set [5], the mean residence time (MRT) was determined as 11.4 min. The half-life in [6] is 15 min. Moreover, the Vd in data set [7] amounted to 0.3 L/kg. Also, the clearance in data set [8] stood at 26 mL/min/kg. Also, the Cmax in data set [9] turned out to be 2 µM. In data set [10], the bioavailability was found to be 41%.

The IC50 is the midpoint of a concentration-inhibition curve. In general, EC50 refers to the concentration giving half of the maximal effect. Lower therefore signals higher potency in that assay. For orientation: MRT means the average time that molecules of a dose stay in the body. By half-life is commonly meant the time needed for the level to fall by half in the phase considered. What is called Cmax is the maximum level reached in the sampled fluid or tissue. By bioavailability is commonly meant the share of a dose that reaches the circulation, judged against a reference dose that is usually intravenous.
